Test results: paper PMC6557127 (Journal of molecular and cellular cardiology, 2019)

Assays:
parental HEK293 cells = test: cGMP generation in parental; type: cell-based, human; settings: levels similar to vehicle treatment (Supplemental Figure 2)
In short: (§1)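 HEK293 cells stably expressing human pGC-A or pGC-B, or parental cells, were kept in DMEM with 10% FBS and 250 ug/ml G418. Cells were grown overnight to 80–90% confluency. They were treated for 10 min with serial concentrations (10−10 to 10−6 M) in HBSS containing 0.1% BSA, 2 mM HEPES and 0.5 mM IBMX; buffer alone served as vehicle. After a PBS wash and lysis in 0.1 M HCl, intracellular cGMP was measured by ELISA.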

Plasma CNP-like levels = type: in vivo, Fischer rats; settings: low, medium and high dose (4.55, 45.5, 455 pmol/kg/min) IV infusion 75 min, normal rats, RIA, n=4/group
In short: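 They then received a 75 min continuous IV infusion (15 min lead-in) of native peptide, analogue or 0.9% saline vehicle with inulin. Infusion rate was weight-adjusted. Blood was taken after the 60 min clearance period. A non-equilibrium RIA used a CNP-sequence antibody (standard curve 0.5–128 pg; <1% cross-reactivity with ANP, BNP).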

human pGC-B receptor = molecular target: T1, human pGC-B receptor (Homo sapiens, UniProt P20594); test: cGMP generation in HEK293 cells overexpressing human pGC-B; type: cell-based; settings: 10^−8.5 to 10^−6 M, 10 min, 0.5 mM IBMX, intracellular cGMP ELISA, triplicate
T1 sequence (P20594 23-1047): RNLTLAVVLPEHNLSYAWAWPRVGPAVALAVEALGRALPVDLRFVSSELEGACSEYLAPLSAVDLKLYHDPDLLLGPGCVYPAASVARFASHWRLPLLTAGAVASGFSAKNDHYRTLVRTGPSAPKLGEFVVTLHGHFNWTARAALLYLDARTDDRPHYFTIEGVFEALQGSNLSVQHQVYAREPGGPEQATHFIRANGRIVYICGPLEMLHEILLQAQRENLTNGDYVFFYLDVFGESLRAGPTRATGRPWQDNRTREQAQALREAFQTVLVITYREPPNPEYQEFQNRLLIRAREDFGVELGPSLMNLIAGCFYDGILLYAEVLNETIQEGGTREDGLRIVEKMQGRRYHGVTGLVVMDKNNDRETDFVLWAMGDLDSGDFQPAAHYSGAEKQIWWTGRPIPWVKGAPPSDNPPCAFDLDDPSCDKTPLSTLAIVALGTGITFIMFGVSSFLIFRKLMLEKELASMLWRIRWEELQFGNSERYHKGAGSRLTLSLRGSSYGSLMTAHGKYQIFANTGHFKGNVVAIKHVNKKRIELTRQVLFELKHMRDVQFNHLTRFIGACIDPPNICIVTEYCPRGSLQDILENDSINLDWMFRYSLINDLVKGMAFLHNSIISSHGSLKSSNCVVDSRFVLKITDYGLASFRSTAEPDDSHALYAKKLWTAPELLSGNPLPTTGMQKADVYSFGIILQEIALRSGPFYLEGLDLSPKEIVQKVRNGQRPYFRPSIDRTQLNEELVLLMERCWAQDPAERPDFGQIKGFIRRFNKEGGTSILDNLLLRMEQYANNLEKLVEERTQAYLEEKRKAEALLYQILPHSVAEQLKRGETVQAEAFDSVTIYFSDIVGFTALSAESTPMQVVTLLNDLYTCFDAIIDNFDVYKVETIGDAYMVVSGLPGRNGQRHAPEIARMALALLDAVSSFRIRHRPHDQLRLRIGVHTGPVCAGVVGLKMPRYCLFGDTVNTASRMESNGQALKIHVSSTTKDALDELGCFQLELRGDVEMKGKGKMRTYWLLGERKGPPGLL
In short: as §1

[1] = Blood pressure and renal function with acute IV infusion; type: in vivo, Fischer rats; settings: mean ± SEM, n=4/group; for UV (urine flow): 60 min clearance; for UNaV (urinary sodium excretion rate): flame photometry; for GFR (glomerular filtration rate): inulin clearance; for ΔMAP (change in mean arterial pressure): normal rats
In short: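 Male Fischer rats (about 2 months, 200–250 g) under isoflurane (2–3% in oxygen) had jugular vein, carotid artery and bladder catheters. After 30 min equilibration with IV inulin and saline, test compound or 0.9% saline vehicle was infused IV with inulin for 75 min, including a 15 min lead-in. BP was recorded and urine collected over a 60 min clearance period. Urinary sodium was measured by flame photometry and inulin by anthrone; GFR was taken from inulin clearance. n=4/group.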

[2] = molecular target: natriuretic peptide clearance receptor (NPRC), tagged with green fluorescence protein (UniProt P17342); test: AlphaScreen or HTRF
human pGC-A receptor = molecular target: T2, human pGC-A receptor (Homo sapiens, UniProt P16066); test: cGMP generation in HEK293 cells overexpressing human pGC-A; type: cell-based; settings: mean±SEM
T2 sequence (P16066 33-1061): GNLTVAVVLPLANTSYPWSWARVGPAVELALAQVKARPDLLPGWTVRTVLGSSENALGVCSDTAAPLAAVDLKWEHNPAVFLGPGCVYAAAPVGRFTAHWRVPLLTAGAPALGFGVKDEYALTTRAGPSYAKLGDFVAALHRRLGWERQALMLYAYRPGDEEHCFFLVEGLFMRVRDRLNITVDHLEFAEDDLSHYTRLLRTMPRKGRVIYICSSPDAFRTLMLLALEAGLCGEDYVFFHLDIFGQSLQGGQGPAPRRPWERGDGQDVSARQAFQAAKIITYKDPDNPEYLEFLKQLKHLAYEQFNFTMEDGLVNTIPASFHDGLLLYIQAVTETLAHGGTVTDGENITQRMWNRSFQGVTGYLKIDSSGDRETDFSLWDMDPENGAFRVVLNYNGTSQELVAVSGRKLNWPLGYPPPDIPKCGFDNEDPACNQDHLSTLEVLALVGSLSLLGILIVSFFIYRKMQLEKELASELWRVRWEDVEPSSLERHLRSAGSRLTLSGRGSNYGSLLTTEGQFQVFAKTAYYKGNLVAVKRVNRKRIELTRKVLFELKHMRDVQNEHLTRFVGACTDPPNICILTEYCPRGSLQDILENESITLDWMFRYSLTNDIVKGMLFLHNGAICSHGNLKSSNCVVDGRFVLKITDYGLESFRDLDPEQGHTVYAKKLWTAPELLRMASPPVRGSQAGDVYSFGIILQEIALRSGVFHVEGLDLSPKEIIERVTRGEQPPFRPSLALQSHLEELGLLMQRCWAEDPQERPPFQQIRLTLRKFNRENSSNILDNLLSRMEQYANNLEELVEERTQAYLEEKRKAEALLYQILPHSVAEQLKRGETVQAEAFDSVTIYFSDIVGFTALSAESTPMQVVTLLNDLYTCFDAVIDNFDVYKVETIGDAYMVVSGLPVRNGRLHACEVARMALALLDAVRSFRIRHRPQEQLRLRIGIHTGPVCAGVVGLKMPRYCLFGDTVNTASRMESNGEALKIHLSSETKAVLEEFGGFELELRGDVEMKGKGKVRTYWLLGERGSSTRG
In short: as §1

[3] = High = 455 pmol/kg/min IV infusion
[4] = Low = 4.55 pmol/kg/min IV infusion
[5] = Medium = 45.5 pmol/kg/min IV infusion

Chain of natriuretic peptide clearance receptor (NPRC), tagged with green fluorescence protein (P17342 27-541): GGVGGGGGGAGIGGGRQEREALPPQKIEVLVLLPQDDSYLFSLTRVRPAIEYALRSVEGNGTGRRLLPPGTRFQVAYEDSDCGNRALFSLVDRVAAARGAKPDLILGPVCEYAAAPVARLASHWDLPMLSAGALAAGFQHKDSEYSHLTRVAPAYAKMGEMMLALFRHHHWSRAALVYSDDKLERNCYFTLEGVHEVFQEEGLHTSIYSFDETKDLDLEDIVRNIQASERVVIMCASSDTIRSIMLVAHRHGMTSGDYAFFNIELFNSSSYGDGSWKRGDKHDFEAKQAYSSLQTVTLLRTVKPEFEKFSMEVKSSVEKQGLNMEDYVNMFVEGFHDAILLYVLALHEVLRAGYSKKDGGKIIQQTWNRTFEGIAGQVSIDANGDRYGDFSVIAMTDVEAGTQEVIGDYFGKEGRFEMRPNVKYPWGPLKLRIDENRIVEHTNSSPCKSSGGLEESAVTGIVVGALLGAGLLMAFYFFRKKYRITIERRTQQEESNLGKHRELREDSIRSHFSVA

NH2-GLSKGCFGLKLDRIGSMSGLGC-COOH [CNP, C-type natriuretic peptide, reference compound]
cGMP generation in parental HEK293 cells (parental HEK293 cells): did not generate cGMP | Plasma CNP-like levels (CLL) (Plasma CNP-like levels): increased plasma CLL levels in a dose-dependent manner | cGMP generation in HEK293 pGC-B cells compared to vehicle (human pGC-B receptor): significant cGMP generation | UV (urine flow) [1, 3]: 9.8 ± 0.3 µL/min | UNaV (urinary sodium excretion rate) [1, 3]: 0.9±0.1 uEq/min | GFR (glomerular filtration rate) [1, 3]: 1.3 ± 0.1 mL/min | UV (urine flow) [1, 4]: 11.3 ± 1.0 µL/min | UNaV (urinary sodium excretion rate) [1, 4]: 0.8±0.1 uEq/min | GFR (glomerular filtration rate) [1, 4]: 1.2 ± 0.1 mL/min | ΔMAP (change in mean arterial pressure) [1, 4]: −0.9±0.9 mmHg | UV (urine flow) [1, 5]: 10.0 ± 0.9 µL/min | UNaV (urinary sodium excretion rate) [1, 5]: 0.7±0.1 uEq/min | GFR (glomerular filtration rate) [1, 5]: 1.2 ± 0.2 mL/min | ΔMAP (change in mean arterial pressure) [1, 5]: −1.9±0.5 mmHg

C53, the 53-AA intermediate form of proCNP processing (peptide)
AlphaScreen signal [2]: 200

b-type natriuretic peptide [BNP]
cGMP in HEK293 pGC-A cells (human pGC-A receptor; 10^−6 M): 1028±73 pmol/mL | cGMP in HEK293 pGC-A cells (human pGC-A receptor; 10^−8 M): 385±66 pmol/mL | cGMP in HEK293 pGC-A cells (human pGC-A receptor; 10^−10 M): 5±1 pmol/mL
